Assay results collected from several papers.
Lines come from different studies, so protocols differ. pIC50: −log10 of the molar value. ≈ marks a conversion by molar mass, not a printed value.
Organism: Escherichia coli

Compound | assay | system | setting | measurement | value
N=C(N)c1ccc(OCCCCCCCCOc2ccc(C(=N)N)cc2)cc1 | microbial growth | BW25113 |  | MIC | 50 µg/mL (≈ 131 µM)
Cc1ccc(-n2cc(COc3cccc4cccnc34)nn2)cc1 | microbial growth, broth dilution | ATCC25922 |  | IC50 | 176 µg/mL
Cc1cc(N)c2ccccc2[n+]1CCCCCCCCCC[n+]1c(C)cc(N)c2ccccc21 | microbial growth, disc diffusion |  | 50 µg/disc | inhibition zone | 0 mm
Clc1ccc(-c2nc3ccccc3[nH]2)cc1Cl | microbial growth, broth dilution | ATCC25922 |  | MIC | 32 µg/mL (≈ 122 µM)
CCOC(=O)c1c(N)csc1-c1cn(-c2ccccc2)nc1-c1ccc(C)cc1 | microbial killing, broth dilution |  |  | MBC | 0.125 µg/mL (≈ 0.31 µM)
O=C(Sc1cccccc1=O)c1ccc(C(F)(F)F)cc1 | microbial growth, broth dilution | ATCC35218 |  | MIC80 | 66.7 µM (≈ 20.7 µg/mL)
COc1c(C)c(OC(C)=O)c(C)c(O)c1C(=O)/C=C/c1ccccc1 | microbial killing, broth dilution | ATCC25922 |  | MBC | > 5000 µg/mL
N=C(N)c1ccc(OCc2ccccc2COc2ccc(C(=N)N)cc2)cc1 | microbial growth, broth dilution | W3110 |  | MIC | > 200 µg/mL
c1ccc(-n2cc(COc3cccc4cccnc34)nn2)cc1 | microbial growth, broth dilution | ATCC25922 |  | IC50 | 408 µg/mL
CC1(C)S[C@@H]2[C@H](NC(=O)[C@H](N)c3ccc(O)cc3)C(=O)N2[C@H]1C(=O)O | microbial growth, disc diffusion | ATCC25922 | 250 µg/mL | inhibition zone | 11.2 mm
Cc1ccc2nc(-c3ccco3)[nH]c2c1 | microbial growth, broth dilution | ATCC25922 |  | MIC | 128 µg/mL (≈ 646 µM)
N=C(N)c1ccc(OCCS(=O)(=O)CCOc2ccc(C(=N)N)cc2)cc1 | microbial growth, broth dilution | BW25113 |  | MIC | > 200 µg/mL
COc1cc(C=Cc2cc(-c3ccc(N(C)C)cc3)nc(O)n2)ccc1O | microbial growth, disc diffusion | ATCC25922 | 250 µg/mL | inhibition zone | 6 mm
N=C(N)c1ccccc1OCc1ccccc1COc1ccccc1C(=N)N | microbial growth | BW25113 |  | MIC | > 200 µg/mL
Cc1ccc(-n2cc(COc3cc(C(C)C)ccc3C)nn2)cc1 | microbial growth, broth dilution | ATCC25922 |  | IC50 | 289 µg/mL
Cc1ccc2nc(-c3cc(Br)ccc3O)[nH]c2c1 | microbial growth, broth dilution | ATCC25922 |  | MIC | 64 µg/mL (≈ 211 µM)
CC(C)Oc1c(NC(=O)c2ccc(NC(=O)[C@H](CC(N)=O)NC(=O)c3ccc(CCNC(=O)c4ccc(C#N)cc4)cc3)cc2)ccc(C(=O)Nc2ccc(C(=O)O)cc2)c1O | microbial growth | DSM1116 |  | MIC | 0.25 µg/mL (≈ 0.298 µM)
Cc1ccc(C(C)C)cc1OCc1cn(-c2ccc([N+](=O)[O-])cc2)nn1 | microbial growth, broth dilution | ATCC25922 |  | IC50 | 532 µg/mL
COc1c(C)c(OS(=O)(=O)c2ccc3ccccc3c2)c(C)c(OS(=O)(=O)c2ccc3ccccc3c2)c1C(=O)/C=C/c1ccccc1 | microbial growth, well diffusion | ATCC25922 | 5 µg/mL | inhibition zone | 12 mm
COc1c(N2C[C@@H]3CCCN[C@@H]3C2)c(F)cc2c(=O)c(C(=O)O)cn(C3CC3)c12 | microbial growth | ATCC35218 |  | MIC90 | 0.06 µg/mL (≈ 0.149 µM)
O=C1C=C(OCc2cn(-c3ccccc3)nn2)C(=O)c2ccccc21 | microbial growth, broth dilution | ATCC25922 |  | IC50 | 99.5 µg/mL
CCCCCCCCCC(=O)Oc1c(C)c(O)c(C(=O)/C=C/c2ccccc2)c(OC)c1C | microbial killing, broth dilution | ATCC25922 |  | MBC | > 5000 µg/mL
CCN1CCN(C(=O)N[C@@H](C(=O)N[C@@H]2C(=O)N3[C@@H]2SC(C)(C)[C@@H]3C(=O)O)c2ccccc2)C(=O)C1=O | microbial growth, well diffusion | BW25113 | 200 µM | inhibition zone | 19 mm

Compound | assay | system | setting | measurement | value
COc1cc(C=Cc2cc(-c3ccccc3)nc(O)n2)ccc1O | microbial growth, disc diffusion | ATCC25922 | 250 µg/mL | inhibition zone | 6 mm
CC(C)c1cccc(=O)c(O)c1 | microbial growth, broth dilution | ATCC35218 |  | MIC80 | 44.4 µM (≈ 7.29 µg/mL)
O=C(N/N=C/c1ccc([N+](=O)[O-])o1)c1ccc(O)cc1 | microbial growth | ATCC 8739, ATCC8739 |  | MIC90 | > 1000 µg/mL
COc1c(C)c(O)c(C)c(O)c1C(=O)/C=C/c1ccccc1 | microbial killing, broth dilution | ATCC25922 |  | MBC | > 5000 µg/mL
CC(C)Oc1c(NC(=O)c2ccc(NC(=O)[C@H](CC(N)=O)NC(=O)c3ccc(NC(=O)c4ccc(S(C)(=O)=O)cc4)cc3)cc2)ccc(C(=O)Nc2ccc(C(=O)O)cc2)c1O | microbial growth | DSM1116 |  | MIC | 2 µg/mL (≈ 2.31 µM)
CC1(C)S[C@@H]2[C@H](NC(=O)C(C(=O)O)c3ccccc3)C(=O)N2[C@H]1C(=O)O (stereo partly drawn) | microbial growth, well diffusion | BW25113 | 200 µM | inhibition zone | 15 mm
CC(C)Oc1c(NC(=O)c2ccc(NC(=O)[C@H](CC(N)=O)NC(=O)c3ccc(NC(=O)c4ccc(C#N)cc4)cc3)cc2)ccc(C(=O)NC2CCNCC2)c1O | microbial growth | DSM1116 |  | MIC | > 64 µg/mL
O=[N+]([O-])c1ccc(-c2nc3ccccc3[nH]2)cc1 | microbial growth, broth dilution | ATCC25922 |  | MIC | 128 µg/mL (≈ 535 µM)
N=C(N)c1cccc(OCc2cccc(COc3cccc(C(=N)N)c3)c2)c1 | microbial growth | BW25113 |  | MIC | > 200 µg/mL
Cc1sc(C)c(-c2ccc(O)c(O)c2)c1Br | microbial growth | AS19 | 10 h | pIC50 | 4.97
C[C@H]1NCc2cc(-c3ccc4c(=O)c(C(=O)O)cn(C5CC5)c4c3OC(F)F)ccc21 | microbial growth, broth dilution |  |  | MIC50 | ≤ 0.03 µg/mL
O=C1C=C(O)C(=O)c2ccccc21 | microbial growth, broth dilution | ATCC25922 |  | IC50 | 179 µg/mL
O=C(Sc1cccccc1=O)c1cccc(C(F)(F)F)c1 | microbial growth, broth dilution | ATCC35218 |  | MIC80 | 19.8 µM (≈ 6.14 µg/mL)
Fc1ccc(-c2nc3ccccc3[nH]2)cc1 | microbial growth, broth dilution | ATCC25922 |  | MIC | 256 µg/mL (≈ 1210 µM)
CC(C)Oc1c(NC(=O)c2ccc(NC(=O)[C@H](CC(N)=O)NC(=O)c3cccc(NC(=O)c4ccc(C#N)cc4)c3)cc2)ccc(C(=O)Nc2ccc(C(=O)O)cc2)c1O | microbial growth | DSM1116 |  | MIC | > 64 µg/mL
C=CCOc1c(C)c(O)c(C(=O)/C=C/c2ccccc2)c(OC)c1C | microbial killing, broth dilution | ATCC25922 |  | MBC | > 5000 µg/mL
C=CCn1c(-c2ccc(Cl)cc2)nc2ccccc21 | microbial growth, broth dilution | ATCC25922 |  | MIC | 64 µg/mL (≈ 238 µM)
O=C(N[C@H](CO)[C@H](O)c1ccc([N+](=O)[O-])cc1)C(Cl)Cl | microbial growth | ATCC35218 |  | MIC90 | 0.98 µg/mL (≈ 3.03 µM)
Cc1ccc(C(C)C)cc1OCc1cn(-c2ccccc2)nn1 | microbial growth, broth dilution | ATCC25922 |  | IC50 | 249 µg/mL
CN1CC(O)=C(C(=O)NC(C(=O)NC2C(=O)N3C2SC(C)(C)C3C(=O)O)c2ccccc2)C1=O (stereo not drawn) | microbial growth, well diffusion | BW25113 | 200 µM | inhibition zone | 10.5 mm
C#CCCCCCCCCCCCC(O)CC(O)CO (stereo not drawn) | microbial growth, broth dilution | ATCC35218 |  | IC50 | > 200 µg/mL
Cc1ccc(C(C)C)cc1O | microbial growth, broth dilution | ATCC25922 |  | IC50 | 96.2 µg/mL
